According to ChEMBL document CHEMBL1122132, “Synthesis, 470-MHz 1H NMR spectra, and activity of delactonized derivatives of the anticancer drug etoposide” (1982):

Experiments:
Format in all cases: functional
Mus musculus [1] = assay: Percent increase in life span of mouse leukemia L1210 system at a dose of 45 mg/kg
L1210 [2] = assay: In vitro cytotoxic activity tested in mouse leukemia L1210 cells at a dose of 50.0 ug/mL; conditions: read-out: Survival
Procedure, shortened: (§1)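 Continuous mouse L1210 leukemia cell line exposed to 0.5, 5.0 or 50.0 μg/mL in a soft agar clonogenic assay. Colony survival is expressed as % of untreated control, with control set at 100.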

Mus musculus [3] = assay: Percent increase in life span of mouse leukemia L1210 system at a dose of 60 mg/kg
L1210 [4] = assay: In vitro cytotoxic activity tested in mouse leukemia L1210 cells at a dose of 5.0 ug/mL; conditions: read-out: Survival; procedure, shortened: as §1
Mus musculus [5] = assay: Percent increase in life span of mouse leukemia L1210 system at a dose of 30 mg/kg
L1210 [6] = assay: In vitro cytotoxic activity tested in mouse leukemia L1210 cells at a dose of 0.5 ug/mL; conditions: read-out: Survival; procedure, shortened: as §1

SMILES | ILS at 45 mg/kg (Mus musculus [1]) | viability at 50 µg/mL (L1210 [2]) | ILS at 60 mg/kg (Mus musculus [3]) | viability at 5 µg/mL (L1210 [4]) | ILS at 30 mg/kg (Mus musculus [5]) | viability at 0.5 µg/mL (L1210 [6])
COc1cc([C@@H]2c3cc4c(cc3[C@@H](O[C@@H]3O[C@@H]5CO[C@@H](C)O[C@H]5[C@H](O)[C@H]3O)[C@@H](CO)[C@@H]2CO)OCO4)cc(OC)c1O | 0% | 43% | 5% | 221% | 0% | 
COc1cc([C@@H]2c3cc4c(cc3[C@@H](O[C@@H]3O[C@@H]5CO[C@@H](C)O[C@H]5[C@H](O)[C@H]3O)[C@H]3COC[C@H]23)OCO4)cc(OC)c1O | 25% | 0% | 30% | 0% | 10% | 165%
COc1cc([C@@H]2c3cc4c(cc3[C@@H](O[C@@H]3O[C@@H]5CO[C@@H](C)O[C@H]5[C@H](O)[C@H]3O)[C@H]3COC(=O)[C@H]23)OCO4)cc(OC)c1O [ETOPOSIDE] |  | 0% | 103% | 1% | 110% | 0%
